Assay outcomes (PubChem)
A selection: hits, their analogues and other compounds. The true share with any hit is near 1.7%.
HNF4A DNA FP: change in binding of human HNF4 alpha to DNA. P41235. HNF4a-FITC DNA binding, fluorescence polarization, 1 h. activity change, % at 10 µM. hit rate 0.3% among 360,000. AID 1224865; in the data active = activity change above about 30%, passing the limit was not always enough
CSN deneddyl inh: inhibitors of human CSN-mediated cullin deneddylation; Q92905; Purified CSN, SCF-Nedd8-OG deneddylation, fluorescence polarization; inhibition, % at 12.5 µM; hit rate 0.38% among 360,000; AID 651999;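 active = pattern-corrected inhibition above about 35%, with an unprinted fluorescence ratio check between 0.5 and 1.5, limit read from the data, passing the limit was not always enough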;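 also: 0% = enzyme with substrate and 100% = substrate without enzyme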
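Schedule: reaction 90 min, room temperature / Assay system: HEK293T-derived human Csn5 enzyme / Input: Csn5 at 0.24 nM final / Measure: inhibition of Csn5 cleavage, % / Control set: substrate-only high control, full reaction low control / Technique: fluorescence polarization of the substrate / Buffer or medium: Tris/NaCl/DTT buffer, pH 7.5 / Reagent: SCFSkp2-Nedd8OG substrate at 10 nM final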
IDE inh: inhibitors of human insulin-degrading enzyme in cells; hit rate 0.41% among 320,000; HEK cells, FAbetaB cleavage, fluorescence polarization; P14735; inhibition, % at 5.59 µM;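 active = percent inhibition above the average of all tested compounds plus 3 SD, set per screening campaign, cut at about 16% in these data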;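 also: IDE supplied by intact live HEK cells; FP after avidin binding of uncleaved biotin substrate so inhibition keeps polarization high; 0% = DMSO wells and 100% = 60 µM reference IDE inhibitor Ii1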
IDE cell activ: activators of human insulin-degrading enzyme in cells; P14735; HEK cells, FAbeta-B cleavage, fluorescence polarization; 0% vehicle, 100% cell-free pure enzyme wells; activation, % at 5.96 µM; hit rate 0.073% among 340,000; AID 493087;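 active = activation above the mean of all tested compounds plus 3 SD, set per screening campaign, cut at about 17% in these data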
Rpn11 inh: inhibitors of human proteasome Rpn11; AID 588493; inhibition, % at 20 µM; hit rate 0.59% among 360,000; human 26S proteasome, Ub4-pepOG fluorescence polarization; 20S core pre-blocked with epoxomicin; O00487;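 active = inhibition at 20 µM, scaled to each plate's controls, above about 33%, limit read from the data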
Target sequence (O00487 whole entry, looked up): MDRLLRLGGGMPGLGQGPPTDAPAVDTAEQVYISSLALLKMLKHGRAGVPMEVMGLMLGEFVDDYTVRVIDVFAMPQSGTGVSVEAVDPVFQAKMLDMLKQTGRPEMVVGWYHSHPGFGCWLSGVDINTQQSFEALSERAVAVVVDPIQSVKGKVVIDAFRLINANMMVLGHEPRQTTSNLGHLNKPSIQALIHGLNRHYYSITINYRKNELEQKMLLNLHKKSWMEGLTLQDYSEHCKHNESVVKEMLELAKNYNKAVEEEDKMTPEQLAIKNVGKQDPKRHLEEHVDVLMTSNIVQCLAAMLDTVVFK
TPT1 inh: blocks Candida albicans tRNA 2'-phosphotransferase; AID 1962; inhibition, % at 5 µM; recombinant caTPT1, FP RNA substrate dephosphorylation; hit rate 0.81% among 300,000;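 active = inhibition above the mean of all tested compounds plus 3 SD, set per screening campaign, cut at about 24% in these data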;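 also: plate controls were DMSO alone for no effect and ferristatin control at 100 nM for full effect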
caTPT1 confirm: confirmation of Candida albicans TPT1 inhibitors. shares compounds with TPT1 inh. AID 2149. inhibition, % at 5 µM. hit rate 74% among 2,400. recombinant caTPT1, fluorescence polarization, RNase T1 coupled;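 active = inhibition above the primary screen limit, the mean inhibition of all tested compounds plus 3 SD, cut at about 25% in these data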
RNase T1 counter: counter-screen for TPT1 inhibitors: inhibitors of Aspergillus oryzae RNase T1; inhibition, % at 5 µM; RNase T1 cleavage, fluorescence polarization, 1536-well; AID 2153; hit rate 83% among 2,400; shares compounds with TPT1 inh;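 active = inhibition above the solvent-only control well mean plus 3 SD, limit set per screening run, cut at about 23% in these data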;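 also: plate controls were DMSO wells with enzyme for no effect and wells without RNase T1 for full effect; inhibitors block cleavage so intact labeled substrate keeps polarization high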
Target sequence (P00651 whole entry, looked up): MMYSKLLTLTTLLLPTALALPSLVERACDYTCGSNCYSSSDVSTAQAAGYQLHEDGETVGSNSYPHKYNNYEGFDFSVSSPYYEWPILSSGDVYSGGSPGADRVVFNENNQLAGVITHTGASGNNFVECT
The depositor's hits bear a star; nt = no result shown.

SMILES	HNF4A DNA FP	CSN deneddyl inh	IDE inh	IDE cell activ	Rpn11 inh	TPT1 inh	caTPT1 confirm	RNase T1 counter
Oc1ccc(/C=N/Nc2nc(-c3cccnc3)nc3ccccc23)c(O)c1	36*	9	7	-7	nt	46*	59*	69*
Cc1ccc(/C=C2/NC(=O)N(Cc3ccccc3)C2=O)s1	55*	22	2	-1	nt	88*	91*	95*
CC(=O)c1ccc(S(=O)(=O)N2CCN(C(C)C(=O)N(C)Cc3ccccc3)CC2)cc1 (stereo not given)	7	-5	4	-2	-2	nt	nt	nt
O=C(COc1ccccc1[N+](=O)[O-])Nc1ccc(NC(=O)c2cc3ccccc3o2)cc1	-1	17	5	5	7	2	nt	nt
COc1ccc(C(=O)N/N=c2\oc3ccccc3cc2C(=O)NCc2ccccc2)cc1	-6	1	-6	-3	-4	33*	15	15
O=S(=O)(c1ccc2nc(-c3ccccc3)[nH]c2c1)N1CCN(c2cccc(Cl)c2)CC1	4	2	-6	-1	10	-2	nt	nt
CCN(CC)Cc1c(O)ccc2c1O/C(=C\C=C\c1ccccc1)C2=O	45	37	6	-3	nt	12	nt	nt
O=C(O)Cn1cc(/C=c2/sc3nc4ccccc4n3c2=O)c2ccccc21	28	5	6	-2	37	39*	28*	37*
CCOc1ccccc1CNC(=O)c1ccc2c(c1)N(CC)CCS2	5	8	2	3	9	1	nt	nt
Cc1ccc2nc(C)cc(C(=O)Nc3nccs3)c2c1	4	-6	0	-1	17	1	nt	nt
Cc1csc(NC(=O)c2sc3nc(-c4cccs4)ccc3c2N)n1	nt	nt	-2	nt	nt	27*	26*	41*
CCC(CC)C(=O)N(C)c1c(C)nc2c(OCc3ccc(Cl)cc3)cccn12	1	2	nt	nt	2	nt	nt	nt
COc1cc(/C=C(\C#N)c2nc3c(s2)CCCC3)ccc1O	nt	nt	146*	nt	nt	146*	168*	152*
CCOc1ccc(NC(=O)CN(C)C(=O)c2cc(-c3ccco3)nc3ccccc23)cc1OCC	0	-2	nt	-3	6	nt	nt	nt
COc1ccc(/C=C/C(=O)c2ccncc2)c2ccccc12	1	1	6	-7	32	63*	73*	81*
CC(C(=O)O)N1C(=O)/C(=C/C=C/c2ccco2)SC1=S (stereo not given)	-47	49	0	-6	nt	61*	34*	45*
CC1CCN(C(=O)C2CCN(S(=O)(=O)c3cccc4nonc34)CC2)CC1	-4	4	-3	-3	-1	42*	2	7
N#Cc1c(Sc2ncc(C(F)(F)F)cc2Cl)nsc1C/C=N\OCc1c(F)cccc1Cl	11	20	0	-3	nt	36*	20	33*
O=C(CCN1C(=O)/C(=C/c2cccs2)SC1=S)N1CCCCC1	10	8	-6	1	30	33*	34*	46*
NC(=O)[C@@H]1[C@@H]2C(=O)N(c3ccc(F)cc3)C(=O)[C@@H]2[C@H]2C=Cc3ccccc3N21	12	3	-4	nt	12	7	nt	nt
Cn1cccc1CC(=O)N/N=C/c1cccc2ccccc12	-2	1	2	-3	-14	33*	20	30*
COc1ccc(CCN(C)CC(O)c2ccccc2)cc1OC (stereo not given)	1	-7	3	4	-7	-4	nt	nt
Cc1nc2ccccc2n1/N=C/c1ccc([N+](=O)[O-])s1	0	0	0	4	nt	28*	36*	59*
COc1cc(OC)cc(-c2c(-c3cccs3)c3cc(-c4ccc(OC)c(OC)c4)ccc3n2C)c1	2	0	0	4	32	nt	nt	nt
COc1ccccc1OCC(=O)Nc1cc2c(cc1C(=O)O)OCCCO2	2	-6	2	0	-2	1	nt	nt
SMILES	HNF4A DNA FP	CSN deneddyl inh	IDE inh	IDE cell activ	Rpn11 inh	TPT1 inh	caTPT1 confirm	RNase T1 counter
O=C1CC(NC(=O)c2ccc(Cl)cc2)C(=O)N1 (stereo not given)	-2	-1	1	4	5	133*	11	21
Cn1ccnc1SCC(=O)Nc1cc(F)ccc1F	-3	-1	0	6	-1	-5	nt	nt
COc1ccc(CCNC(=O)CCn2c(SCC(=O)N3CCCC3)nc3ccccc3c2=O)cc1OC	1	-3	0	1	4	1	nt	nt
O=C1CC(=O)N(Cc2cccs2)C(=O)N1	7	12	9	-1	36	62*	16	23*
COc1ccc(/C=N/n2c(C3CCCCC3)n[nH]c2=S)c(OC)c1	5	-2	5	-10	-1	-4	nt	nt
O=C(Nc1nc2ccsc2c(=O)s1)c1ccc(F)cc1Cl	-2	9	5	10	3	-3	nt	nt
COCCNc1nc2c(-c3cccc(C(F)(F)F)c3)nnn2c2ccccc12	1	-3	2	-1	11	2	nt	nt
COC(=O)C1=C(C)N(Cc2ccccc2)C(=NCC(C)C)N[C@H]1c1cccc(C(F)(F)F)c1	5	111	6	16	4	nt	nt	nt
O=C1/C(=C/C=C/c2ccco2)SC(=S)N1NS(=O)(=O)c1ccccc1	-58	62	2	-5	nt	85*	67*	34*
O=C(Cn1ncc2c3ccccc3n(Cc3cccc(Cl)c3)c2c1=O)NCc1ccccn1	26	11	1	1	nt	69*	84*	90*
Cc1ccc(-n2nc3c(N4CCC(C(=O)N5CCCCCC5)CC4)nnc(C)c3c2C)cc1	5	3	4	0	14	8	nt	nt
CCOc1ccc(NC(=S)NC(=O)/C=C/c2ccco2)cc1	0	4	-1	4	2	0	nt	nt
Cc1ccc(C(=O)NN2C(=O)/C(=C/c3cccn3C)SC2=S)cc1	88*	21	12	3	nt	79*	96*	112*
COC(=O)c1cc(NC(=O)COC(=O)CN2C(=O)C3CC=CCC3C2=O)cc(C(=O)OC)c1 (stereo not given)	-2	3	nt	2	3	nt	nt	nt
CC(C)c1ccc(N(CC(=O)NC2CCCC2)C(=O)CCC(=O)Nc2ccccn2)cc1	-1	2	-1	-2	-3	0	nt	nt
